Experimental data from ChEMBL document CHEMBL4261611, “Identification of steroidal derivatives inhibiting the transformations of allopregnanolone and estradiol by 17β-hydroxysteroid dehydrogenase type 10” (Bioorg Med Chem Lett, 2018).
pIC50: −log10 of the molar value. The source made the active and inactive calls. The calls are words filed in the database; no cut-off is given here.

Key:
[1] = biological target: T1, 3-hydroxyacyl-CoA dehydrogenase type-2 (Mus musculus) (UniProt O08756); test: Inhibition of recombinant mouse full-length 17beta-HSD10 (2 to 261 residues) assessed as reduction in transformation of [3H]-ALLOP to 5alpha-DHP at 100 uM after 48 hrs in presence of 1 mM NAD+ cofactor by liquid scintillation counting method relative to control
T1 sequence (whole entry): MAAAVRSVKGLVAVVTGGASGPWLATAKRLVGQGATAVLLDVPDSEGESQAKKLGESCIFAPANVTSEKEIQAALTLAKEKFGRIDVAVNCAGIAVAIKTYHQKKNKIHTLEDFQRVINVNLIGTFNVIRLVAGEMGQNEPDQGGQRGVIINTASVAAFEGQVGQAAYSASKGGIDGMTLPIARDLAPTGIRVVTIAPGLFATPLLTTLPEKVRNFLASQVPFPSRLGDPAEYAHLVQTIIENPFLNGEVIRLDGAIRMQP
Summary of the method: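 Screen at 100 μM inhibitor, 48 h, with 400 ng/mL purified enzyme, 1 mM NAD⁺ and 1 μM [³H]-ALLOP/ALLOP (1:99). ALLOP-to-5α-DHP conversion was expressed as % inhibition versus the no-inhibitor transformation. Results are mean ± SEM.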

[2] = Octanol/water partition co-efficient, log P of the compound; format: physicochemical
Summary of the method: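 Octanol/water partition coefficient calculated in silico, not measured.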

[3] = biological target: T1, 3-hydroxyacyl-CoA dehydrogenase type-2 (Mus musculus); test: Inhibition of recombinant mouse full-length 17beta-HSD10 (2 to 261 residues) assessed as reduction in transformation of [14C]-E2 to E1 at 100 uM after 48 hrs in presence of 1 mM NAD+ cofactor by liquid scintillation counting method
[4] = biological target: T1, 3-hydroxyacyl-CoA dehydrogenase type-2 (Mus musculus); test: Inhibition of recombinant mouse full-length 17beta-HSD10 (2 to 261 residues) assessed as reduction in transformation of [14C]-E2 to E1 at 300 uM after 48 hrs in presence of 1 mM NAD+ cofactor by liquid scintillation counting method relative to control
Summary of the method: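 Single-concentration screen at 300 μM inhibitor. Purified 17β-HSD10 (400 ng/mL), 1 mM NAD⁺, 1 μM [¹⁴C]-E2/E2 (1:9), 48 h incubation. E2-to-E1 conversion was measured and inhibition expressed relative to uninhibited transformation. Results are mean ± SEM.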

[5] = biological target: T2, 3-hydroxyacyl-CoA dehydrogenase type-2 (Mus musculus, UniProt O08756); test: Inhibition of recombinant mouse full-length 17beta-HSD10 (2 to 261 residues) assessed as reduction in transformation of [3H]-ALLOP to 5alpha-DHP after 48 hrs in presence of 1 mM NAD+ cofactor by liquid scintillation counting method
T2 sequence (O08756 whole entry): T1 sequence (whole entry)
Summary of the method: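 Purified 17β-HSD10 (400 ng/mL), 1 mM NAD⁺, 1 μM [³H]-ALLOP/ALLOP (1:99), 48 h incubation. Oxidation to 5α-DHP was measured over a range of inhibitor concentrations to build inhibition curves and estimate IC50. Results are mean ± SEM.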

[6] = biological target: T2, 3-hydroxyacyl-CoA dehydrogenase type-2; test: Inhibition of recombinant mouse full-length 17beta-HSD10 (2 to 261 residues) assessed as reduction in transformation of [14C]-E2 to E1 after 48 hrs in presence of 1 mM NAD+ cofactor by liquid scintillation counting method
Summary of the method: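 Purified 17β-HSD10 at 400 ng/mL with 1 mM NAD⁺ and substrate [¹⁴C]-E2/E2 (1:9) at 1 μM total, incubated 48 h. E2-to-E1 oxidation was followed with radiolabel. Percent inhibition over a dose range was used for dose-response curves and IC50 estimation. Results are mean ± SEM.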

[7] = Blood-brain transfer coefficient in mouse administered via perfusion; format: ADME, tissue-based; settings: in vivo, other
[8] = Solubility of the compound at 600 to 1000 uM; format: physicochemical
[9] = Effect on mouse brain penetration assessed as [14C]-sucrose uptake administered via perfusion; format: ADME, tissue-based; settings: in vivo

SMILES	inhibition [1] [%]	logP [2]	inhibition [3]	inhibition [4] [%]	pIC50 [5]	pIC50 [6]	Kin [7] [µL/s/g]	solubility [8]	Activity [9]
C[C@]12CC[C@](O)(CN3CCN(Cc4cnc5ccccc5c4)CC3)C[C@@H]1CC[C@@H]1[C@@H]2CC[C@]2(C)C(=O)CC[C@@H]12	15.2	4.58	inactive	36.1	–	–	–	–	–
COc1cccc(CN2CCN(C[C@@]3(O)CC[C@@]4(C)[C@@H](CC[C@@H]5[C@@H]4CC[C@]4(C)[C@@H](O)CC[C@@H]54)C3)CC2)c1	0	4.67	inactive	13.7	–	–	–	–	–
COc1cccc(CN2CCN(C[C@@]3(O)CC[C@@]4(C)[C@@H](CC[C@@H]5[C@@H]4CC[C@]4(C)[C@H](O)CC[C@@H]54)C3)CC2)c1	41.7	4.67	inactive	31.7	3.63	3.21	–	–	–
Cc1cc(C)cc(C(=O)N2CCN(C[C@@]3(O)CC[C@@]4(C)[C@@H](CC[C@@H]5[C@@H]4CC[C@]4(C)C(=O)CC[C@@H]54)C3)CC2)c1	1.5	4.86	inactive	–	–	–	–	–	–
CCN(C)S(=O)(=O)N1CCN(C[C@@]2(O)CC[C@@]3(C)[C@@H](CC[C@@H]4[C@@H]3CC[C@]3(C)C(=O)CC[C@@H]43)C2)CC1	0	2.97	inactive	10.2	–	–	–	–	–
CN1C(=O)CN=C(c2ccccc2)c2cc(Cl)ccc21 [DIAZEPAM]	–	–	–	–	–	–	50 to 60	–	–
COc1cccc(CN2CCN(C[C@@]3(O)CC[C@@]4(C)[C@@H](CC[C@@H]5[C@@H]4CC[C@@]4(C)[C@H]5CCC4(F)F)C3)CC2)c1	38.6	5.57	inactive	13.3	–	–	–	Insoluble	–
COc1cccc(CN2CCN(C[C@@]3(O)CC[C@@]4(C)[C@@H](CC[C@@H]5[C@@H]4CC[C@]4(C)C(=O)CC[C@@H]54)C3)CC2)c1	14.7	4.43	inactive	30	3.01	3.15	13.8 to 32.7	–	Non-Toxic
CC(=O)c1cccc(C(=O)N2CCN(C[C@@]3(O)CC[C@@]4(C)[C@@H](CC[C@@H]5[C@@H]4CC[C@]4(C)C(=O)CC[C@@H]54)C3)CC2)c1	5	3.85	inactive	–	–	–	–	–	–
COc1cc(CN2CCN(C[C@@]3(O)CC[C@@]4(C)[C@@H](CC[C@@H]5[C@@H]4CC[C@]4(C)C(=O)CC[C@@H]54)C3)CC2)ccc1C	12.5	4.72	inactive	31	–	–	–	–	–
CN(C)S(=O)(=O)c1ccc(NC(=S)N2CCN(C[C@@]3(O)CC[C@@]4(C)[C@@H](CC[C@@H]5[C@@H]4CC[C@]4(C)C(=O)CC[C@@H]54)C3)CC2)cc1	13.3	3.32	inactive	0.3	–	–	–	–	–
C#C[C@]1(O)CC[C@H]2[C@@H]3CC[C@H]4C[C@@](O)(CN5CCN(Cc6cccc(OC)c6)CC5)CC[C@]4(C)[C@H]3CC[C@@]21C	20	4.93	inactive	44.5	–	–	–	–	–
C[C@]12CC[C@@H]3c4ccc(O)cc4CC[C@H]3[C@@H]1CC[C@@H]2O [ESTRADIOL]	–	–	–	–	3.11	3.81	–	–	–
C[C@]12CC[C@](O)(CN3CCN(C(=O)c4ccc(C(=O)c5ccccc5)cc4)CC3)C[C@@H]1CC[C@@H]1[C@@H]2CC[C@]2(C)C(=O)CC[C@@H]12	8	4.99	inactive	58.8	–	–	–	–	–
COc1cccc(CN2CCN(C[C@@]3(O)CC[C@@]4(C)[C@@H](CC[C@@H]5[C@@H]4CC[C@]4(C)C(=O)C(C)(C)C[C@@H]54)C3)CC2)c1	11.1	5.57	inactive	24.6	–	–	–	–	–
COc1cccc(CN2CCN(C[C@@]3(O)CC[C@@]4(C)[C@@H](CC[C@@H]5[C@@H]4CC[C@@]4(C)[C@H]5CC[C@]4(C)O)C3)CC2)c1	21.9	5.06	inactive	22.6	–	–	–	–	–
C[C@]12CC[C@](O)(CN3CCN(C(=O)c4ccc(-c5ccccc5)cc4)CC3)C[C@@H]1CC[C@@H]1[C@@H]2CC[C@]2(C)C(=O)CC[C@@H]12	19.3	5.3	inactive	29.4	–	–	–	–	–
C[C@]12CC[C@](O)(CN3CCN(C(=S)NCc4cccc(C(F)(F)F)c4)CC3)C[C@@H]1CC[C@@H]1[C@@H]2CC[C@]2(C)C(=O)CC[C@@H]12	34.2	3.85	inactive	8.5	–	–	–	–	–
